PubChem BioAssay AID1263 (The Scripps Research Institute Molecular Screening Center, 2008)
This is one part of the list. Activity calls are given as the source filed them.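 How the source made its calls: active means triplicate mean inhibition exceeding the hit cutoff computed for the primary STAT1 screen (cut at about 35% in these data); inactive means the rest.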

experiment: STAT1 signaling inhibitors, confirmation, cell-based, HTS, luciferase reporter (AID 1263); conditions: NIH 3T3 STAT1-luciferase reporter, IFN-gamma, luminescence; at 5.5 µM; active compounds read high;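 further: 0% = DMSO with IFN-gamma and 100% = 300 µM nifuroxazide with IFN-gamma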
Procedure, shortened: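 Test system: NIH 3T3 cells carrying a STAT1::luciferase reporter. Times: compound preincubation 1 h, IFN-gamma exposure 4 h, 37 °C, substrate 15 min. Technique: luminescence after luciferase substrate addition. Read-out basis: % inhibition scaled between DMSO and nifuroxazide. Benchmarks: high control 300 µM nifuroxazide, low control DMSO. Replicates: triplicate wells per compound.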

Row | SMILES | inhibition
1 | COc1ccc(C(=O)Nc2ccccc2C(=O)N/N=C/c2ccccc2OC)cc1 | 0.25% (inactive)
2 | CCOC(=O)C(=CNc1cccc(C)n1)C(=O)OCC | 32.5% (inactive)
3 | Cc1ccc(C2=Nc3c(ccc4ccccc34)C(c3ccncc3)=NN2)cc1 | 60.4% (active)
4 | O=C(CCl)N(Cc1cccc([N+](=O)[O-])c1)c1cccc(Cl)c1 | 33.3% (inactive)
5 | COC(=O)C1=CN(Cc2ccc(OC)c(OC)c2)C=C(C(=O)OC)C1c1cccs1 | 38.3% (active)
6 | CCOC(=O)N1CCN(C(=O)CSc2nnc(-c3c[nH]c4ccccc34)n2CCOC)CC1 | 33.9% (inactive)
7 | CCOC(=O)N1CCN(C(=O)C2CCN(c3ncnc4c3sc3cccc(F)c34)CC2)CC1 | 41.5% (active)
8 | NS(=O)(=O)c1cccc(NC(=O)CSc2nc3ccccc3n2-c2ccccc2)c1 | 31.4% (inactive)
9 | C[C@@H]1C[C@@H]2O[C@H]2/C=C\C=C\C(=O)Cc2c(Cl)c(O)cc(O)c2C(=O)O1 | 61% (active)
10 | COc1ccc(C2CC(c3cccs3)=NN2c2nc(C)c(C(C)=O)s2)cc1OC (stereo not given) | 20.8% (inactive)
